Laboratory results taken from article PMC6923801 (Journal of medicinal chemistry, 2019).

Target: human GPR68 (Homo sapiens, UniProt Q15743)
Test: GloSensor cAMP assay, proton-mediated Gs-cAMP production at human GPR68
Assay type: cell-based
Conditions: for Δ: difference of Log(αβ/KB) from that of 1; for Δ / −Log (KB) / Log (αβ/KB): human GPR68; for Log (α): affinity cooperativity; for Log (α) / Log (β): human GPR68, HEK293T, Gs-cAMP; for Log (α) / −Log (KB) / Log (αβ/KB) / Log (β): mean ± SEM; for −Log (KB): allosteric binding affinity from functional assay; for Log (αβ/KB): allosteric index; for Log (β): efficacy cooperativity
How it was run: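 HEK293T cells were transiently transfected with receptor and GloSensor cAMP plasmids, overnight (16–20 h). Cells were plated on poly-L-Lys in DMEM + 1% dFBS for 6–24 h, then loaded with 3.5 mM luciferin (HBSS, 20 mM TAPS, pH 8.40) for 1 h at 37 °C. Drug was applied in Ca/Mg-free HBSS pH buffers (MES 5.60–6.70, HEPES 6.80–8.20, TAPS 8.30–8.60) with 10 μM Ro 20-1724. Luminescence was read at 20–30 min.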

Chain of human GPR68 (Q15743 whole entry): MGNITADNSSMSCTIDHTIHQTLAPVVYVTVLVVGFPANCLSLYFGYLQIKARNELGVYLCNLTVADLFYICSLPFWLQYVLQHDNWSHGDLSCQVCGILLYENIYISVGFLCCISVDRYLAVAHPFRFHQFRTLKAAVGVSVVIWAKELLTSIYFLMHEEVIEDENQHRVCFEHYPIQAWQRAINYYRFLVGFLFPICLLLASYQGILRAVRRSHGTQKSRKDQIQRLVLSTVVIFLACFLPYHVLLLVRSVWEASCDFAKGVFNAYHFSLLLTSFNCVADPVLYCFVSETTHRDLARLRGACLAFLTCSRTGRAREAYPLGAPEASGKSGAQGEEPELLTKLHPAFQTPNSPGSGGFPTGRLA

Row | SMILES | Kb | Δ | Log (α) | −Log (KB) | Log (αβ/KB) | Log (β)
1 | CNc1nc(NCc2ccccc2)nc(-c2ccccc2CO)n1 [Compound 5] | 30.9 µM | 0.05 | – | – | – | –
2 | CCNc1nc(NCc2ccccc2)nc(-c2ccccc2CO)n1 [Compound 6, (2-(4-(Benzylamino)-6-(ethylamino)-1,3,5-triazin-2-yl)phenyl)-methanol] | 23.4 µM | 0.03 | – | – | – | –
3 | Nc1cc(-c2ccccc2CO)nc(NCc2ccccc2)n1 [Compound 10, (2-(6-Amino-2-(benzylamino)pyrimidin-4-yl)phenyl)methanol] | – | Weak PAM | Weak PAM | Weak PAM | Weak PAM | Weak PAM
4 | Nc1nc(NCc2ccccc2)nc(-c2ccccc2)n1 [Compound 13, N^2-Benzyl-6-phenyl-1,3,5-triazine-2,4-diamine] | – | Inactive | Inactive | Inactive | Inactive | Inactive
5 | Cc1ccccc1-c1nc(N)nc(NCc2ccccc2)n1 [Compound 14, N^2-Benzyl-6-(o-tolyl)-1,3,5-triazine-2,4-diamine] | – | Weak PAM | Weak PAM | Weak PAM | Weak PAM | Weak PAM
6 | CC(=O)c1ccccc1-c1nc(N)nc(NCc2ccccc2)n1 [Compound 15, 1-(2-(4-Amino-6-(benzylamino)-1,3,5-triazin-2-yl)phenyl)ethan-1-one] | – | Weak PAM | Weak PAM | Weak PAM | Weak PAM | Weak PAM
7 | CC(O)c1ccccc1-c1nc(N)nc(NCc2ccccc2)n1 (stereo not shown) [Compound 16, 1-(2-(4-Amino-6-(benzylamino)-1,3,5-triazin-2-yl)phenyl)ethan-1-ol] | – | Weak PAM | Weak PAM | Weak PAM | Weak PAM | Weak PAM
8 | NCc1ccccc1-c1nc(N)nc(NCc2ccccc2)n1 [Compound 18, 6-(2-(Aminomethyl)phenyl)-N^2-benzyl-1,3,5-triazine-2,4-diamine] | 138 µM | −0.30 | – | – | – | –
9 | CNCc1ccccc1-c1nc(N)nc(NCc2ccccc2)n1 [Compound 19, N^2-Benzyl-6-(2-((methylamino)methyl)phenyl)-1,3,5-triazine-2,4-diamine] | – | Weak PAM | Weak PAM | Weak PAM | Weak PAM | Weak PAM
10 | Nc1nc(NCc2ccccc2)nc(-c2cccc(F)c2CO)n1 [Compound 22, (2-(4-Amino-6-(benzylamino)-1,3,5-triazin-2-yl)-6-fluorophenyl)-methanol] | 97.7 µM | −0.45 | – | – | – | –
11 | Nc1nc(NCc2ccccc2)nc(-c2c(Cl)cccc2CO)n1 [Compound 28, (2-(4-Amino-6-(benzylamino)-1,3,5-triazin-2-yl)-3-chlorophenyl)methanol] | 37.2 µM | 0.25 | – | – | – | –
12 | COc1cccc(-c2nc(N)nc(NCc3ccccc3)n2)c1CO [Compound 29, (2-(4-Amino-6-(benzylamino)-1,3,5-triazin-2-yl)-6-methoxyphenyl)methanol] | 69.2 µM | −0.45 | – | – | – | –
13 | COc1cccc(CO)c1-c1nc(N)nc(NCc2ccccc2)n1 [Compound 32, (2-(4-Amino-6-(benzylamino)-1,3,5-triazin-2-yl)-3-methoxyphenyl)methanol] | – | Weak PAM | Weak PAM | Weak PAM | Weak PAM | Weak PAM
14 | CCOc1ccc(-c2nc(N)nc(NCc3ccccc3)n2)c(CO)c1 [Compound 37, (2-(4-Amino-6-(benzylamino)-1,3,5-triazin-2-yl)-5-ethoxyphenyl)methanol] | 42.7 µM | 0.03 | – | – | – | –
15 | CC(C)Oc1ccc(-c2nc(N)nc(NCc3ccccc3)n2)c(CO)c1 [Compound 38, (2-(4-Amino-6-(benzylamino)-1,3,5-triazin-2-yl)-5-isopropoxyphenyl)methanol] | 12.3 µM | 0.43 | – | – | – | –
16 | Nc1nc(NCc2ccccc2C(F)(F)F)nc(-c2ccccc2CO)n1 [Compound 47, (2-(4-Amino-6-((2-(trifluoromethyl)benzyl)amino)-1,3,5-triazin-2-yl)phenyl)methanol] | 8.91 µM | 0.65 | – | – | – | –
17 | Nc1nc(NCc2ccc(C(F)(F)F)cc2)nc(-c2ccccc2CO)n1 [Compound 49, (2-(4-Amino-6-((4-(trifluoromethyl)benzyl)amino)-1,3,5-triazin-2-yl)phenyl)methanol] | 9.33 µM | 0.79 | – | – | – | –
18 | CCOc1ccc(CNc2nc(N)nc(-c3ccccc3CO)n2)cc1 [Compound 56, (2-(4-Amino-6-((4-ethoxybenzyl)amino)-1,3,5-triazin-2-yl)-phenyl)methanol] | 17 µM | 0.26 | – | – | – | –
19 | CC(C)Oc1ccc(CNc2nc(N)nc(-c3ccccc3CO)n2)cc1 [Compound 57, (2-(4-Amino-6-((4-isopropoxybenzyl)amino)-1,3,5-triazin-2-yl)-phenyl)methanol] | 10.2 µM | 0.38 | – | – | – | –

Further lines, results first:

Row | Kb | Δ | Log (α) | −Log (KB) | Log (αβ/KB) | Log (β) | SMILES
20 | 26.3 µM | 0.15 | – | – | – | – | Nc1nc(NCc2ccccc2)nc(-c2ccc(F)cc2CO)n1 [Compound 23, (2-(4-Amino-6-(benzylamino)-1,3,5-triazin-2-yl)-5-fluorophenyl)-methanol]
21 | 26.3 µM | 0.38 | – | – | – | – | Nc1nc(NCc2ccccc2)nc(-c2cc(F)ccc2CO)n1 [Compound 24, (2-(4-Amino-6-(benzylamino)-1,3,5-triazin-2-yl)-4-fluorophenyl)-methanol]
22 | 204 µM | −0.12 | – | – | – | – | Nc1nc(NCc2ccccc2)nc(-c2c(F)cccc2CO)n1 [Compound 25, (2-(4-Amino-6-(benzylamino)-1,3,5-triazin-2-yl)-3-fluorophenyl)-methanol]
23 | 17.4 µM | 0.56 | – | – | – | – | Nc1nc(NCc2ccccc2)nc(-c2ccc(Cl)cc2CO)n1 [Compound 26, (2-(4-Amino-6-(benzylamino)-1,3,5-triazin-2-yl)-5-chlorophenyl)methanol]
24 | 32.4 µM | 0.47 | – | – | – | – | Nc1nc(NCc2ccccc2)nc(-c2cc(Cl)ccc2CO)n1 [Compound 27, (2-(4-Amino-6-(benzylamino)-1,3,5-triazin-2-yl)-4-chlorophenyl)methanol]
25 | 75.9 µM | −0.34 | – | – | – | – | COc1ccc(-c2nc(N)nc(NCc3ccccc3)n2)c(CO)c1 [Compound 30]
26 | 102 µM | −0.54 | – | – | – | – | COc1ccc(CO)c(-c2nc(N)nc(NCc3ccccc3)n2)c1 [Compound 31, (2-(4-Amino-6-(benzylamino)-1,3,5-triazin-2-yl)-4-methoxyphenyl)methanol]
27 | 53.7 µM | 0.25 | – | – | – | – | Nc1nc(NCc2ccccc2F)nc(-c2ccccc2CO)n1 [Compound 41, (2-(4-Amino-6-((2-fluorobenzyl)amino)-1,3,5-triazin-2-yl)-phenyl)methanol]
28 | 30.2 µM | 0.24 | – | – | – | – | Nc1nc(NCc2cccc(F)c2)nc(-c2ccccc2CO)n1 [Compound 42, (2-(4-Amino-6-((3-fluorobenzyl)amino)-1,3,5-triazin-2-yl)-phenyl)methanol]
29 | 107 µM | 0.11 | – | – | – | – | Nc1nc(NCc2ccc(F)cc2)nc(-c2ccccc2CO)n1 [Compound 43, (2-(4-Amino-6-((4-fluorobenzyl)amino)-1,3,5-triazin-2-yl)-phenyl)methanol]
30 | 8.51 µM | 0.63 | – | – | – | – | Nc1nc(NCc2ccccc2Cl)nc(-c2ccccc2CO)n1 [Compound 44, (2-(4-Amino-6-((2-chlorobenzyl)amino)-1,3,5-triazin-2-yl)-phenyl)methanol]
31 | 10.7 µM | 0.59 | – | – | – | – | Nc1nc(NCc2cccc(Cl)c2)nc(-c2ccccc2CO)n1 [Compound 45, (2-(4-Amino-6-((3-chlorobenzyl)amino)-1,3,5-triazin-2-yl)-phenyl)methanol]
32 | 7.76 µM | 0.76 | – | – | – | – | Nc1nc(NCc2cccc(C(F)(F)F)c2)nc(-c2ccccc2CO)n1 [Compound 48, (2-(4-Amino-6-((3-(trifluoromethyl)benzyl)amino)-1,3,5-triazin-2-yl)phenyl)methanol]
33 | 20 µM | 0.26 | – | – | – | – | Cc1ccccc1CNc1nc(N)nc(-c2ccccc2CO)n1 [Compound 50, (2-(4-Amino-6-((2-methylbenzyl)amino)-1,3,5-triazin-2-yl)-phenyl)methanol]
34 | 39.8 µM | 0.26 | – | – | – | – | Cc1cccc(CNc2nc(N)nc(-c3ccccc3CO)n2)c1 [Compound 51, (2-(4-Amino-6-((3-methylbenzyl)amino)-1,3,5-triazin-2-yl)-phenyl)methanol]
35 | 41.7 µM | 0.29 | – | – | – | – | Cc1ccc(CNc2nc(N)nc(-c3ccccc3CO)n2)cc1 [Compound 52, (2-(4-Amino-6-((4-methylbenzyl)amino)-1,3,5-triazin-2-yl)-phenyl)methanol]
36 | 102 µM | −0.28 | – | – | – | – | COc1ccccc1CNc1nc(N)nc(-c2ccccc2CO)n1 [Compound 53, (2-(4-Amino-6-((2-methoxybenzyl)amino)-1,3,5-triazin-2-yl)-phenyl)methanol]
37 | 77.6 µM | −0.09 | – | – | – | – | COc1cccc(CNc2nc(N)nc(-c3ccccc3CO)n2)c1 [Compound 54, (2-(4-Amino-6-((3-methoxybenzyl)amino)-1,3,5-triazin-2-yl)-phenyl)methanol]
38 | 457 µM | −0.70 | – | – | – | – | COc1ccc(CNc2nc(N)nc(-c3ccccc3CO)n2)cc1 [Compound 55]
